This is an account of results in ChEMBL document CHEMBL4390662, “Design, synthesis and biological evaluation of novel α-acyloxy carboxamides via Passerini reaction as caspase 3/7 activators” (Eur J Med Chem, 2019).

≈ marks a conversion by molar mass, not a printed value. Calls of active or inactive are those of the source. The calls are words filed in the database; no cut-off is given here.

In series [1] the test system is WI-38. The series is described as follows: Cytotoxicity against human WI38 cells assessed as cell growth inhibition incubated for 72 hrs by MTT assay. Type of series: cell-based. To be noted: for IC50: Homo sapiens, WI-38, 72 h; for EC100: human, wi-38, 72 h. Put shortly: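 Wi-38 fibroblasts grown in DMEM with 10% FBS and seeded at 5×10^3 per well. Attachment 24 h, then serial concentrations for 72 h at 37°C, 5% CO2. MTT stock (5 mg/mL) added for 3 h at 37°C, DMSO solubilization, absorbance at 570 nm. IC50 estimated.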

The test system of series [2] is NFS-60. The series is described as follows: Induction of apoptosis in mouse NFS60 cells assessed as viable cells level at IC50 incubated for 72 hrs by annexin V/propidium iodide staining based flow cytometry (reference value: 99.52%). Type of series: functional.
In series [3] the test system is HepG2. Description: Induction of apoptosis in human HepG2 cells assessed as viable cells level at IC50 incubated for 72 hrs by annexin V/propidium iodide staining based flow cytometry (reference value: 98.97%). Type of series: functional.
A short description of series [4]: Selectivity index, ratio of IC50 for human WI38 cells to IC50 for human HepG2 cells. Type of series: toxicity. To be noted: WI38 cells versus HepG2 cells, read-out: Ratio IC50. In a few lines: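 SI calculated as IC50 on normal Wi-38 fibroblasts divided by IC50 on the cancer cell line. Both came from 72 h MTT assays.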
The test system of series [5] is HepG2. Description: Induction of apoptosis in human HepG2 cells assessed as late apoptotic cells at IC50 incubated for 72 hrs by annexin V/propidium iodide staining based flow cytometry (reference value: 0.1 +/- 0.001%). Type of series: functional.
Series [6] concerns HepG2. Description: Induction of apoptosis in human HepG2 cells assessed as necrotic cells level at IC50 incubated for 72 hrs by annexin V/propidium iodide staining based flow cytometry (reference value: 0.87%). Type of series: functional.
Series [7] relates to NFS-60. Description: Induction of apoptosis in mouse NFS60 cells assessed as early apoptotic cells at IC50 incubated for 72 hrs by annexin V/propidium iodide staining based flow cytometry (reference value: 0.02 +/- 0.01%). Type of series: functional.
In series [8] the test system is NFS-60. Description: Induction of apoptosis in mouse NFS60 cells assessed as late apoptotic cells at IC50 incubated for 72 hrs by annexin V/propidium iodide staining based flow cytometry (reference value: 0.015 +/- 0.01%).
Series [9] has as its system Candida albicans. The series is described as follows: Antimicrobial activity against Candida albicans ATCC 90028 incubated for 48 hrs by agar well diffusion assay. Type of series: functional. In a few lines:
(§1)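 Nutrient agar spread with 100 µL inoculum: bacteria at 1×10^8 CFU/mL, fungi at 1×10^6 CFU/mL. 10 mm wells loaded with 100 µL of compound in DMSO (final 1 mg/mL). Bacteria incubated 24 h at 37 °C, fungi 48 h at 28 °C. Inhibition zones measured in mm. Ciprofloxacin and fluconazole standards at 1 mg/mL, DMSO negative control.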

Series [10] relates to Staphylococcus aureus. Description: Antimicrobial activity against Staphylococcus aureus ATCC 25923 incubated for 24 hrs by microdilution assay. Type of series: functional. In a few lines: (§2)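 Two-fold serial dilutions of test solutions made in Mueller Hinton broth and inoculated. Incubated at 37°C for 24 h. MIC taken as the lowest concentration with no growth. Ciprofloxacin is the antibacterial reference, fluconazole the antifungal one, and DMSO the blank.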

For series [11], the system named is Escherichia coli. Description: Antimicrobial activity against Escherichia coli ATCC 25922 incubated for 24 hrs by agar well diffusion assay. Type of series: functional. In a few lines: as §1
Series [12] deals with Enterococcus faecalis. The series is described as follows: Antimicrobial activity against Enterococcus faecalis ATCC 29212 incubated for 24 hrs by agar well diffusion assay. Type of series: functional. In a few lines:
as §1

In series [13] the test system is Pseudomonas aeruginosa. The series is described as follows: Antimicrobial activity against Pseudomonas aeruginosa ATCC 27853 incubated for 24 hrs by agar well diffusion assay. Type of series: functional. Put shortly: as §1
Series [14] relates to Candida albicans. The series is described as follows: Antimicrobial activity against Candida albicans ATCC 90028 incubated for 24 hrs by microdilution assay. Type of series: functional. Put shortly: as §2
In series [15] the test system is Staphylococcus aureus. Description: Antimicrobial activity against Staphylococcus aureus ATCC 25923 incubated for 24 hrs by agar well diffusion assay. Type of series: functional. In a few lines: as §1
The test system of series [16] is Escherichia coli. The series is described as follows: Antimicrobial activity against Escherichia coli ATCC 25922 incubated for 24 hrs by microdilution assay. Type of series: functional. To be noted: ATCC 25922, 24 h. In a few lines:
as §2

On to `O=C(OC1(C(=O)Nc2ccc([N+](=O)[O-])cc2)CCCCC1)c1ccc([N+](=O)[O-])cc1`, for which, in [1], the IC50 was determined as 0.761 µM. Also, the EC100 in series [1] came out at 0.149 µM. In addition, the Activity in series [2] was found to be 55.46%; in [3], 57.37%; in [5], 23.385%; in [6], 19.9%; in series [7], 22.83%; in series [8] it was 18.965%. Moreover, in series [4], the selectivity ratio turned out to be 54.

`O=C(Cc1ccccc1)OC1(C(=O)Nc2ccc([N+](=O)[O-])cc2)CCCCC1`: the IC50 in series [1] was found to be 0.0439 µM. Also, in [1], the EC100 is 0.032 µM. The “diameter of the inhibition zone (DIZ)” value in series [9], in series [12] and in series [15] was “inactive” throughout. Moreover, the Activity in series [2] was found to be 61.34%; in series [3], 63.53%; in series [5], 27.77%; in [6], 7.13%; in series [7] it was 13.64%; in series [8], 20.09%. In addition, the MIC result in [10] and in series [14] was “inactive” each time. For the same compound, the selectivity ratio in [4] was 3.09. Also, the “diameter of the inhibition zone (DIZ)” value in series [11] worked out at 16 mm; in series [13] it was 15 mm. Moreover, in series [16], the MIC is 2680 µM (≈ 1020 µg/mL).

Take `O=C(OC1(C(=O)Nc2ccc([N+](=O)[O-])cc2)CCCCC1)C(O)c1ccccc1` (stereo not drawn): the IC50 in series [1] worked out at 0.0844 µM. Also, the EC100 in series [1] is 0.0507 µM. Also, the “diameter of the inhibition zone (DIZ)” value in [9], in series [12] and in [15] was “inactive” in each case. For the same compound, the Activity in [2] was found to be 53.25%; in series [3], 47.87%; in [5], 42.85%; in series [6], 7.11%; in series [7], 21.04%; in series [8] it was 23.645%. Also, the MIC result in series [10] and in series [14] was “inactive” in each case. In addition, in [4], the selectivity ratio amounted to 11. For the same compound, the “diameter of the inhibition zone (DIZ)” value is 16 mm in [11] and 14 mm in series [13]. In series [16], this compound showed an MIC of 2570 µM (≈ 1020 µg/mL).
